# Bioassay records: PubChem, The Scripps Research Institute Molecular Screening Center
# NPY-Y2 PAM-ag – human NPY-Y2 potentiation or agonism, primary screen | P49146 | cells expressing NPY-Y2, potentiator/agonist read-out | activation, % at 3.6 µM | 220,000 compounds, 0.45% hits | AID 1359; in the data active means activation above about 27%;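 further: cells stimulated with NPY near EC25 plus isoproterenol at EC100; 0% = vehicle plus submaximal agonist and 100% = vehicle plus saturating agonist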
# Target sequence (P49146 whole entry, looked up): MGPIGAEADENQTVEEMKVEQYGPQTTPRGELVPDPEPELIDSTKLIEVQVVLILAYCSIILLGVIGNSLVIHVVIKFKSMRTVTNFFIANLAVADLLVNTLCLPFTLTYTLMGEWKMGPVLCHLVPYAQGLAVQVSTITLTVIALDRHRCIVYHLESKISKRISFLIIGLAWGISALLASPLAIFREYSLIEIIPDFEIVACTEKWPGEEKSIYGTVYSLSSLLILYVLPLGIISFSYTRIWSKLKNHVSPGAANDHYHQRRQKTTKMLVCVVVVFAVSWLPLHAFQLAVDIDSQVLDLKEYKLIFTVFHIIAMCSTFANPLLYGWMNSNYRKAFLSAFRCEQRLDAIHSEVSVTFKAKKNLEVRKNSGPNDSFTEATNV
# NPY-Y1 PAM-ag – potentiates or activates human NPY-Y1 receptor; 220,000 compounds, 0.37% hits; NPY-Y1 expressing cells, potentiator/agonist activation; activation, % at 3.6 µM; P25929; AID 1304; in the data active means activation above about 33%, passing the limit was not always enough;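 further: cells stimulated with NPY at EC10 then isoproterenol at EC100; 0% = low agonist plus stimulus and 100% = saturating agonist plus stimulus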
# S1P4 ag – activates the human S1P4 receptor | O95977 | S1P4-expressing cell line, agonist reporter assay | AID 1509 | activation, % at 4.98 µM | 220,000 compounds, 0.35% hits; in the data active means activation above about 11%;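 further: 0% = DMSO vehicle and 100% = reference agonist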
# NPY Y1 blocker – blocks the human neuropeptide Y Y1 receptor; P25929; HEK293-CNG Y1 cells, membrane potential fluorescence; NPY at EC95, then isoproterenol; inhibition, % at 3.6 µM; 200,000 compounds, 1% hits; AID 1040;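 active means inhibition above the campaign mean inhibition of all tested compounds plus 3 SD, cut at about 20% in these data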;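 further: 0% = DMSO wells given NPY plus isoproterenol and 100% = isoproterenol alone without NPY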
#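 Material: Y1- and CNG-channel-expressing HEK293 cells / Probe or stimulus: NPY 25 nM then isoproterenol 1 µM plus Ro 20-1724 25 µM / Doses: 3.6 µM single dose, DMSO 0.4% / Schedule: compound incubation 1 h at room temperature, readout 45 min post-stimulation / Signal: membrane potential fluorescence / Benchmarks: isoproterenol-only wells as full block versus NPY-plus-isoproterenol wells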
# S1P4 antag – blocks the human S1P4 receptor; O95977; S1P4-expressing cells, antagonist mode, reporter read-out; inhibition, % at 4.98 µM; 220,000 compounds, 0.26% hits; in the data active means inhibition above about 29%;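 further: 0% = wells stimulated with agonist and 100% = vehicle wells without agonist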
# NPY Y2 blocker – blocks the human neuropeptide Y Y2 receptor; P49146; NPY-Y2 expressing cells, antagonist mode; inhibition, % at 2.7 µM; 140,000 compounds, 0.99% hits; AID 793;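 further: 0% = vehicle with agonist challenge and 100% = reference antagonist with challenge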
# NPY-Y1 ant conf – human NPY-Y1 antagonism, confirmation. shares compounds with NPY Y1 blocker. HEK293-CNG NPY-Y1, membrane potential fluorescence, cAMP; NPY challenge against isoproterenol-raised cAMP. inhibition, % at 3.6 µM. 1,200 compounds, 21% hits; in the data active means inhibition above about 20%;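 further: 0% = vehicle with agonist plus stimulus and 100% = stimulus alone without agonist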
# NPY2 antag ctr – counter-screen for NPY-Y1 antagonists: human NPY-Y2 antagonism; shares compounds with NPY Y1 blocker; HEK293 NPY-Y2 CNG membrane potential fluorescence; cells given NPY, then isoproterenol; inhibition, % at 3.6 µM; 1,200 compounds, 28% hits; AID 1255;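 further: 0% = DMSO with agonist challenge and 100% = reference antagonist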
# * marks the source's active call; other numbers are inactive results; nt = no result given. An excerpt weighted towards active compounds, which were near 2.4% of everything screened. Unless noted, no stated cut-off is given here; in the data, active means inhibition above about 17%; inactive means the rest.
SMILES,NPY-Y2 PAM-ag,NPY-Y1 PAM-ag,S1P4 ag,NPY Y1 blocker,S1P4 antag,NPY Y2 blocker,NPY-Y1 ant conf,NPY2 antag ctr
COC(=O)C1CCCN1S(=O)(=O)c1ccc2ccccc2c1 (centres undefined),3,7,-2,41*,-19,9,57*,27*
Cc1cc(=O)n2c(C(=O)Nc3ccc(C(=O)OC(C)C)cc3)c(C(=O)Nc3ccccc3)sc2n1,-48,-136,2,25*,-8,nt,35*,29*
NC(=O)CC[C@H](NC(=O)c1ccc(F)cc1)C(=O)OCC(=O)Nc1ccc(N2CCOCC2)cc1,18,3,1,-1,0,0,nt,nt
Cc1ccc2[nH]c(=O)c(COC(=O)C3CCCCC3)cc2c1,-7,-1,-1,nt,-1,nt,nt,nt
CCOc1nc(-c2ccc(Cl)cc2Cl)ccc1C#N,-13,-19,0,36*,-17,13,16,11
O=C(Nc1nc2ccccc2n1CCN1CCCC1)c1ccc(Cl)cc1,13,-5,-1,-3,-1,10,nt,nt
O=C(NC(=S)Nc1ccc(CN2CCCCC2)cc1)c1cccc(OCc2ccccc2)c1,-57,-53,-1,42*,5,nt,42*,53*
COc1cccc(C2=NOC(C(=O)NCc3ccc(F)cc3)C2)c1 (centres undefined),-47,-55,1,23*,5,13,15,24*
COc1ccc(C2=NOC(C(=O)NCc3ccc(F)cc3)C2)cc1OC (centres undefined),-12,-12,-2,33*,-2,9,7,16
C=CCSc1nnc(-c2cc3c(s2)-c2ccccc2CC3)o1,-28,-38,0,21*,-10,7,9,5
CCC(C(=O)NC1CCCCC1)N(Cc1cccs1)C(=O)c1snc(C(N)=O)c1N (centres undefined),-7,1,-2,10,7,nt,nt,nt
OC1(Cc2ccccc2)CCNCC1,-15,-7,2,nt,-7,nt,nt,nt
CCOC(=O)CN1C(=O)N[C@H](c2ccc(Br)cc2)C(C(C)=O)=C1C,-9,-16,-1,24*,-1,11,4,6
COCCN1Cc2cccc(C(=O)Nc3cc(OC)ccc3OC)c2C1=O,-2,-12,0,34*,-4,3,27*,62*
CC1CCCC(C)N1C(=O)COc1ccc(C(=O)Nc2ccccc2N2CCOCC2)cc1 (centres undefined),-14,-6,1,8,4,nt,nt,nt
O=C(N/N=C/c1cn(-c2cccs2)nc1-c1ccccc1)c1ccccc1O,3,21,-1,-9,1,0,nt,nt
C/C(Cc1ccccc1)=N\NC(=O)CNC(=O)COc1ccccc1,0,10,0,nt,-8,nt,nt,nt
Cc1ccccc1NC1=C(Cl)C(=O)N(C2CCCCC2)C1=O,7,-14,1,22*,-10,3,7,1
Cc1cc(C)nc(/N=C2\NC(=O)CC(C(=O)O)N2c2ccc(C)c(C)c2)n1 (centres undefined),-1,13,2,2,7,nt,nt,nt
NC(=O)COC(=O)CSc1ccc2ccccc2c1,-34,-39,-1,22*,-15,nt,17,14
COc1cc(CCC(=O)Nc2nnc(-c3cccnc3)s2)cc(OC)c1OC,-3,-7,0,-4,4,nt,nt,nt
COc1cccc(NC(=O)COC(=O)c2c3c(nc4ccccc24)CCC(C)C3)c1 (centres undefined),12,-3,1,31*,2,16,3,4
COC(=O)[C@@]1(Cc2ccc(OC)cc2)[C@H]2c3cc(C(=O)N(C)C)n(Cc4ccc(OC(F)(F)F)cc4)c3C[C@H]2CN1C(=O)c1ccccc1,9,3,1,35*,4,16,14,6
CN(C)Cc1ccc(F)cc1Sc1ccc(Cl)cc1Cl,-21,-68,0,22*,11,11,11,17
Cc1ccc(CN2CCCC(CO)(Cc3ccccc3C)C2)s1 (centres undefined),-26,-15,0,13,4,nt,nt,nt
SMILES,NPY-Y2 PAM-ag,NPY-Y1 PAM-ag,S1P4 ag,NPY Y1 blocker,S1P4 antag,NPY Y2 blocker,NPY-Y1 ant conf,NPY2 antag ctr
CC1(C)Cc2c(sc(NC(=O)COc3cccc4ccccc34)c2C#N)C(C)(C)N1,-42,-47,-1,nt,3,nt,nt,nt
COc1ccccc1/C=c1\sc2nc(-c3ccco3)nn2c1=O,0,1,1,1,8,0,nt,nt
Cc1cccc(-n2c(=S)[nH]c3nc4c(cc3c2=O)COC(C)(C)C4)c1,16,-6,3,nt,-9,nt,nt,nt
CCOC(=O)C1(Cc2cccc(OC)c2)CCN(Cc2cccn2-c2ccccn2)CC1,-30,-30,1,29*,5,nt,17,16
CC(C)c1ccc(/C=C/C(=O)Nc2ccc(CN3CCOCC3)cc2)cc1,-19,-23,0,nt,-10,nt,nt,nt
COc1ccc(C2Nc3ccccc3C(=O)N2c2ccccc2)cc1COc1ccccn1 (centres undefined),-7,8,1,22*,-21,4,10,7
COc1cc(/C=N/N=C(/N)c2nonc2N)cc(Br)c1OCc1cccc(C)c1,-17,-19,-2,21*,-5,11,15,14
Cc1ccc(N=Cc2c(O)n(-c3cc(Cl)ccc3N3CCOCC3)c(=O)c3ccccc23)cc1C,-34,-80,3,22*,-25,6,15,27*
CCOC(=O)C1=C(c2ccccc2)O/C(=C(/C#N)C(F)(F)F)S1,-14,-39,-2,32*,10,12,10,42*
Cc1ccc(OC2=NS(=O)(=O)c3ccccc32)cc1,-1,-6,1,2,12,2,nt,nt
CCCn1c(SCc2nc(-c3cccs3)no2)nnc1-c1ccncc1,-3,-14,2,-3,4,4,nt,nt
Cc1ccc(OCC(O)Cn2c3ccccc3c3ccccc32)cc1 (centres undefined),-9,7,0,0,-7,0,nt,nt
Cc1nn(CC(=O)NC(C)c2ccccc2)c(C)c1[N+](=O)[O-] (centres undefined),-3,4,-2,5,-15,nt,nt,nt
CC(C)c1ccc(N)c(S(=O)(=O)O)c1,-4,7,1,nt,-2,nt,nt,nt
N#Cc1sc2nc(N3CCCCC3)c3c(c2c1N)CCCC3,-14,-22,-1,-2,-19,1,nt,nt
CCCCOC(=O)Cn1c(=N)n(CCC)c2ccccc21,-7,1,2,40*,3,7,3,5
O=C1c2cccc3c(N4CCCCC4)ccc(c23)C(=O)N1c1ccc(O)cc1,-18,-21,1,22*,-18,nt,15,20*
CC(=O)c1cc(F)ccc1OCC(=O)N1CCN(c2ccc(F)cc2)CC1,-6,-5,1,-3,-5,nt,nt,nt
Nc1nn(-c2ccccc2)nc1C(=O)OCc1ccccc1F,-15,-27,5,30*,-9,nt,8,7
